Test results: ChEMBL document CHEMBL1955854, “New retinoid derivatives as back-ups of Adarotene” (Bioorg Med Chem, 2012)

Legend:
[1] = Chemical stability in aqueous buffer containing 5% DMSO and 5% tween 80 at pH 1.2 assessed as compound recovery in anoxic conditions after 3 hrs by UPLC analysis; assay type: physicochemical; conditions: read-out: Stability
Summary of the method: (§1)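 Stability at 37 °C in aqueous buffer with 5% DMSO and 5% Tween 80 at pH 1.2, 6.8 or 7.4; percent recovery by HPLC/UPLC on BEH C18 column, water+0.1% TFA/acetonitrile gradient from 40% to 95% acetonitrile over 8 min, room temperature.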

[2] = Chemical stability in aqueous buffer containing 5% DMSO and 5% tween 80 at pH 6.8 assessed as compound recovery in anoxic conditions after 24 hrs by UPLC analysis; assay type: physicochemical; conditions: read-out: Stability; summary of the method: as §1
[3] = Chemical stability in aqueous buffer containing 5% DMSO and 5% tween 80 at pH 7.4 assessed as compound recovery in anoxic conditions after 24 hrs by UPLC analysis; assay type: physicochemical; conditions: read-out: Stability; summary of the method: as §1
[4] = Chemical stability in aqueous buffer containing 5% DMSO and 5% tween 80 at pH 1.2 assessed as compound recovery in anoxic conditions after 12 hrs by UPLC analysis; assay type: physicochemical; conditions: pH 1.2, 12 h; summary of the method: as §1
Plasma [5] = experiment: Prodrug conversion in mouse plasma assessed as drug concentration at 0.5 hrs; assay type: ADME, cell-free
Summary of the method: (§2)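 Prodrugs already shown stable at pH 1.2, 6.8 and 7.4 were incubated in murine plasma and sampled over time up to 6 h. A parallel incubation used murine plasma pretreated with the esterase inhibitor PMSF (phenylmethyl sulfonyl fluoride).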

Plasma [6] = experiment: Prodrug conversion in mouse plasma assessed as drug concentration at 1 hr; assay type: ADME, cell-free; summary of the method: as §2
Plasma [7] = experiment: Prodrug conversion in mouse plasma assessed as drug concentration at 3 hrs; assay type: ADME, cell-free; summary of the method: as §2
Plasma [8] = experiment: Prodrug conversion in mouse plasma assessed as drug concentration at 6 hrs; assay type: ADME, cell-free; summary of the method: as §2
Plasma [9] = experiment: Prodrug conversion in mouse plasma assessed as drug concentration at 6 hrs in presence of esterase inhibitor PMSF; assay type: ADME, cell-free; summary of the method: as §2
NCI-H460 [10] = experiment: Antiproliferative activity against human NCI-H460 cells incubated for 24 hrs drug exposure measured after 48 hrs of recovery by sulforhodamine B assay; assay type: functional, cell-based
A-431 [11] = experiment: Antiproliferative activity against human A431 cells incubated for 24 hrs drug exposure measured after 48 hrs of recovery by sulforhodamine B assay; assay type: functional, cell-based
A-431 [12] = experiment: Antitumor activity against human A431 cells xenografted in nude CD1 mouse assessed as tumor volume inhibition at 40 mg/kg, ip administered qd 3 times per week for 2 weeks relative to control; assay type: functional; conditions: A-431, ip, 336 h, route intraperitoneal, read-out: TGI
Summary of the method: (§3)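 A431 epidermoid carcinoma cells (5 × 10⁶) from in vitro culture were injected s.c. into the right flank of CD1 nude mice on day 0, with 8 mice per group. Dosing began on day 3, at tumors of about 50 mm³, on a qdx3/wx2w schedule. Vehicle was 10% DMSO, 9% HPBCD and 14.4% PEG1000 in water. Tumor diameters were measured twice weekly by caliper, and TVI% was taken versus the vehicle group (Mann–Whitney).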

A-431 [13] = experiment: Antitumor activity against human A431 cells xenografted in nude CD1 mouse assessed as tumor volume inhibition at 40 mg/kg, po administered qd 3 times per week for 2 weeks relative to control; assay type: functional; conditions: A-431, 336 h, read-out: TGI; summary of the method: as §3
Mus musculus [14] = experiment: Toxicity in nude CD1 mouse xenografted with human A431 cells assessed as body weight loss at 40 mg/kg, ip administered qd 3 times per week for 2 weeks; assay type: organism-based, A-431; design: dose 40 mg/kg, route intraperitoneal; conditions: in vivo, 336 h
Summary of the method: (§4)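 CD1 nude mice bore s.c. A431 xenografts (5 × 10⁶ cells, right flank, 8 mice per group). Dosing started on day 3 on a qdx3/wx2w schedule, in vehicle of 10% DMSO, 9% HPBCD and 14.4% PEG1000 in water. Mice were weighed daily, and BWL% = 100 − (mean body weight day x / mean body weight day 1 × 100), with day 1 the first treatment day. The maximum BWL is reported.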

Mus musculus [15] = experiment: Toxicity in nude CD1 mouse xenografted with human A431 cells assessed as body weight loss at 40 mg/kg, po administered qd 3 times per week for 2 weeks; assay type: organism-based, A-431; design: dose 40 mg/kg, route oral; conditions: in vivo, 336 h; summary of the method: as §4
[16] = Solubility in water; assay type: physicochemical; conditions: buffer
[17] = Chemical stability in aqueous buffer containing 5% DMSO and 5% tween 80 at pH 6.8 assessed as compound recovery in anoxic conditions after 6 hrs by UPLC analysis; assay type: physicochemical; conditions: read-out: Stability; summary of the method: as §1
[18] = Chemical stability in aqueous buffer containing 5% DMSO and 5% tween 80 at pH 7.4 assessed as compound recovery in anoxic conditions after 6 hrs by UPLC analysis; assay type: physicochemical; conditions: read-out: Stability; summary of the method: as §1
NCI-H460 [19] = experiment: Antitumor activity against human NCI-H460 cells xenografted in nude CD1 mouse assessed as tumor volume inhibition at 18 mg/kg, iv administered qd 3 times per week for 2 weeks relative to control; assay type: functional; conditions: NCI-H460, 336 h, read-out: TGI
Summary of the method: (§5)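 CD1 nude mice given s.c. right-flank NCI-H460 (3 × 10⁶) or A431 (5 × 10⁶) cells from culture on day 0; eight mice per group. Dosing began day 3 at ~50 mm³ tumors; vehicle 10% DMSO, 9% HPBCD, 14.4% PEG1000 in water. Diameters taken biweekly by caliper; mice weighed daily, maximum BWL% reported; Mann–Whitney versus vehicle.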

A-431 [20] = experiment: Antitumor activity against human A431 cells xenografted in nude CD1 mouse assessed as tumor volume inhibition at 37 mg/kg, iv administered qd 3 times per week for 2 weeks relative to control; assay type: functional; conditions: A-431, 336 h, read-out: TGI; summary of the method: as §5
A-431 [21] = experiment: Antitumor activity against human A431 cells xenografted in nude CD1 mouse assessed as tumor volume inhibition at 10 mg/kg, iv administered qd 3 times per week for 2 weeks relative to control; assay type: functional; conditions: A-431, 336 h, read-out: TGI; summary of the method: as §5
Mus musculus [22] = experiment: Toxicity in nude CD1 mouse xenografted with human NCI-H460 NSCLC cells assessed as body weight loss at 18 mg/kg, iv administered qd 3 times per week for 2 weeks; assay type: organism-based; design: dose 18 mg/kg, route intravenous; conditions: in vivo, 336 h; summary of the method: as §5
Mus musculus [23] = experiment: Toxicity in nude CD1 mouse xenografted with human A431 cells assessed as body weight loss at 37 mg/kg, iv administered qd 3 times per week for 2 weeks; assay type: organism-based, A-431; design: dose 37 mg/kg, route intravenous; conditions: in vivo, 336 h; summary of the method: as §5
Mus musculus [24] = experiment: Toxicity in nude CD1 mouse xenografted with human A431 cells assessed as body weight loss at 10 mg/kg, iv administered qd 3 times per week for 2 weeks; assay type: organism-based, A-431; design: dose 10 mg/kg, route intravenous; conditions: in vivo, 336 h; summary of the method: as §5
[25] = Toxicity in iv dosed nude CD1 mouse xenografted with human A431 cells assessed as mortality administered qd 3 times per week for 2 weeks; assay type: organism-based, A-431; conditions: in vivo

With `Cl.O=C(O)/C=C/c1ccc(-c2ccc(OC(=O)N3CCC(N4CCCCC4)CC3)c(C34CC5CC(CC(C5)C3)C4)c2)cc1` the remaining at 3 h [1] was > 99%, the remaining at 24 h [2] was > 99% and the remaining at 24 h [3] was > 99%. The Stability [4] was “Stable”, the Drug metabolism (Plasma [5]) was 100% and the Drug metabolism (Plasma [6]) was 100%. For the same compound, the Drug metabolism (Plasma [7]) was 100%, the Drug metabolism (Plasma [8]) was 100% and the Drug metabolism (Plasma [9]) was 4.13%. For the same compound, the IC50 (NCI-H460 [10]) was > 10000 nM, the IC50 (A-431 [11]) was > 10000 nM and the inhibition in vivo at 40 mg/kg (A-431 [12]) was 26%. For the same compound, the inhibition in vivo at 40 mg/kg (A-431 [13]) was 22%, the Activity (Mus musculus [14]) was 0% and the Activity (Mus musculus [15]) was 4%. The solubility [16] was “Insoluble”.
With `O=C(O)/C=C/c1ccc(-c2ccc(OC(=O)CCCN3CCOCC3)c(C34CC5CC(CC(C5)C3)C4)c2)cc1` the remaining at 3 h [1] was > 99%, the remaining at 6 h [17] was 99% and the remaining at 24 h [2] was 90%. For the same compound, the remaining at 6 h [18] was 99%, the remaining at 24 h [3] was 88% and the Stability [4] was “Stable”. It also gave an IC50 (NCI-H460 [10]) of 220 nM, an IC50 (A-431 [11]) of 340 nM and an inhibition in vivo at 18 mg/kg (NCI-H460 [19]) of 37%. The inhibition in vivo at 37 mg/kg (A-431 [20]) was 59%, the inhibition in vivo at 10 mg/kg (A-431 [21]) was 34% and the Activity (Mus musculus [22]) was 10%. The Activity (Mus musculus [23]) was 18%, the Activity (Mus musculus [24]) was 0% and the solubility [16] was “Insoluble”. It also gave an MTD at 336 h [25] of 18 mg/kg.
